According to ChEMBL document CHEMBL4354826, “Structure-Based Discovery of SD-36 as a Potent, Selective, and Efficacious PROTAC Degrader of STAT3 Protein” (J Med Chem, 2019):
The source made the active and inactive calls. The calls are words filed in the database; no cut-off is given here.

What was measured:
[1] = Antiproliferative activity against human MOLM16 cells assessed as reduction in cell viability incubated for 4 days by cell-titer glo luminescent assay; type: functional, cell-based; conditions: MOLM16, 96 h
How it was run: (§1)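 Viability assay: cells incubated with serially diluted compounds for 4 days, viability read by CellTiter-Glo luminescence; IC50 from concentration–response.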

[2] = molecular target: T1, Protein cereblon/Signal transducer and activator of transcription 3 (Homo sapiens, UniProt P40763+Q96SW2); assay: Protac activity at CRBN/STAT3 in human MOLM16 cells assessed as degradation of STAT3 incubated for 4 hrs by Western blot analysis; type: cell-based
How it was run: (§2)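 Molm-16 cells treated 4 h with serially diluted compound. Lysates immunoblotted (SDS–PAGE, PVDF, 5% blocker/TBST, chemiluminescence) for total STAT3 and pSTAT3 Y705. DC50 taken as the concentration reducing total STAT3 by 50%.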

[3] = molecular target: T1, Protein cereblon/Signal transducer and activator of transcription 3; assay: Protac activity at CRBN/STAT3 in human MOLM16 cells assessed as degradation of phosphorylated STAT3 Y705 upto 10 uM incubated for 4 hrs by Western blot analysis; type: cell-based; how it was run: as §2
Target sequence in this assay (P40763 2-770 limits assumed): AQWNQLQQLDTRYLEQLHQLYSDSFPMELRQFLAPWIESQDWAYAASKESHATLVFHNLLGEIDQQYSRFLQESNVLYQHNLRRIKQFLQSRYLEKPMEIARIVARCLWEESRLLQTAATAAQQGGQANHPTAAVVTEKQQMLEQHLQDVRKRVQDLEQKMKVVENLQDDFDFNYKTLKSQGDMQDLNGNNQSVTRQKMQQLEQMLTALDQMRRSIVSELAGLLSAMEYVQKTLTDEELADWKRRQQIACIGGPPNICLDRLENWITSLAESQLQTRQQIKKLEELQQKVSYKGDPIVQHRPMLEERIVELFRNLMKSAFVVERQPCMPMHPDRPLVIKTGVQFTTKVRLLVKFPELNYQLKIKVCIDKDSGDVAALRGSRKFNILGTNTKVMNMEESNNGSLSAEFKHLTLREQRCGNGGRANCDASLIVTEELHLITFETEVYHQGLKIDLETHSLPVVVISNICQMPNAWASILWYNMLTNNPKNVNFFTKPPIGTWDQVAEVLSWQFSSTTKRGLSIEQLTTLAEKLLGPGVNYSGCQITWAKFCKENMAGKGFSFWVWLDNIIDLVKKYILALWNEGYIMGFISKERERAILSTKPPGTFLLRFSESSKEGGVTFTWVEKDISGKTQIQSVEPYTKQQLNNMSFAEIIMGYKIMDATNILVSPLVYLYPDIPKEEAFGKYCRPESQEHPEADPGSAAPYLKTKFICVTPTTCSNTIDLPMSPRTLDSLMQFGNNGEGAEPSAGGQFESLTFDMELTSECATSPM
Target sequence in this assay (Q96SW2 whole entry partner): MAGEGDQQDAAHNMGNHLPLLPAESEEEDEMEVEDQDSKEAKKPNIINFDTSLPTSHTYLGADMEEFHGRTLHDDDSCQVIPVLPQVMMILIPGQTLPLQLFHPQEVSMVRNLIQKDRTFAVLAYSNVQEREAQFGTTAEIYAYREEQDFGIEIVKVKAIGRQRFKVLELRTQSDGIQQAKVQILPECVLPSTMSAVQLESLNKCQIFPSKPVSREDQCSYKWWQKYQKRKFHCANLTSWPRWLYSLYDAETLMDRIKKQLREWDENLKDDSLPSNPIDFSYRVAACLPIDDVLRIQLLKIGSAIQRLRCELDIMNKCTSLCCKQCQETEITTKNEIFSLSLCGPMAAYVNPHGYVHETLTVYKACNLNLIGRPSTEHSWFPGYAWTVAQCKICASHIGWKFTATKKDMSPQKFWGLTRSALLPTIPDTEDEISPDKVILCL

[4] = molecular target: T1, Protein cereblon/Signal transducer and activator of transcription 3; assay: Protac activity at CRBN/STAT3 in human MOLM16 cells assessed as degradation of STAT3 up to 10 uM incubated for 4 hrs by Western blot analysis; type: cell-based; how it was run: as §2
Target sequence in this assay (P40763 2-770 limits assumed): as the sequence (P40763 2-770 limits assumed) above
Target sequence in this assay (Q96SW2 whole entry partner): as the sequence (Q96SW2 whole entry partner) above

[5] = molecular target: Signal transducer and activator of transcription 3 (Homo sapiens, UniProt P40763); assay: Binding affinity to recombinant human His/SUMO-tagged STAT3 (127 to 688 residues) expressed in Escherichia coli Rosetta (DE3) incubated for 1 hr by fluorescence polarization assay
[6] = molecular target: T1, Protein cereblon/Signal transducer and activator of transcription 3; assay: Protac activity at CRBN/STAT3 in human SUDHL1 cells assessed as degradation of STAT3 incubated for 16 hrs by Western blot analysis; type: cell-based
Target sequence in this assay (P40763 whole entry): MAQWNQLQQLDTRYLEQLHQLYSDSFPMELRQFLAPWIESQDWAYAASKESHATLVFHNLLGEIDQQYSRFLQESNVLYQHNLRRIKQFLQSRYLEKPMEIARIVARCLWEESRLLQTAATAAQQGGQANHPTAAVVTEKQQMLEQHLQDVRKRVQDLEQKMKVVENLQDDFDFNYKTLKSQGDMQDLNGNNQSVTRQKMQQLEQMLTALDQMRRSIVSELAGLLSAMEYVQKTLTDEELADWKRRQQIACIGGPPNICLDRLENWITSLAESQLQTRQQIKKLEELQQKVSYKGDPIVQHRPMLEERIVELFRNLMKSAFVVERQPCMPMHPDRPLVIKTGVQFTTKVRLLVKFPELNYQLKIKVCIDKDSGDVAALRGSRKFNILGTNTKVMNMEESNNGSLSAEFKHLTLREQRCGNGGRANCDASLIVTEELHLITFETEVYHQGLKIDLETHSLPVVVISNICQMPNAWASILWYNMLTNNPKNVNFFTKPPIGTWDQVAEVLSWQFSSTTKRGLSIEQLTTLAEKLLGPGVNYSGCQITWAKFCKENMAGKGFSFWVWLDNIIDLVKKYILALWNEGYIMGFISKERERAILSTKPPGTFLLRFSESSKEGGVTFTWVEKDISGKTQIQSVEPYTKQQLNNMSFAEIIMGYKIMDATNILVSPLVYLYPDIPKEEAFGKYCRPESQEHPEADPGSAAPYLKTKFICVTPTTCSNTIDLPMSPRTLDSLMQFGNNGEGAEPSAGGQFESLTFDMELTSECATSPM
Target sequence in this assay (Q96SW2 whole entry): as the sequence (Q96SW2 whole entry partner) above

SU-DHL-1 = assay: Antiproliferative activity against human SUDHL1 cells assessed as reduction in cell viability incubated for 4 days by cell-titer glo luminescent assay; type: functional, cell-based; conditions: SU-DHL-1, 96 h; how it was run: as §1
[7] = molecular target: T1, Protein cereblon/Signal transducer and activator of transcription 3; assay: Protac activity at CRBN/STAT3 in human MOLM16 cells assessed as degradation of STAT3 at 1 uM incubated for 4 hrs by Western blot analysis; type: cell-based; how it was run: as §2
Target sequence in this assay (P40763 2-770 limits assumed): as the sequence (P40763 2-770 limits assumed) above
Target sequence in this assay (Q96SW2 whole entry partner): as the sequence (Q96SW2 whole entry partner) above

[8] = molecular target: T1, Protein cereblon/Signal transducer and activator of transcription 3; assay: Protac activity at CRBN/STAT3 in human MOLM16 cells assessed as degradation of phosphorylated STAT3 Y705 at 1 uM incubated for 4 hrs by Western blot analysis; type: cell-based; how it was run: as §2
Target sequence in this assay (P40763 2-770 limits assumed): as the sequence (P40763 2-770 limits assumed) above
Target sequence in this assay (Q96SW2 whole entry partner): as the sequence (Q96SW2 whole entry partner) above

Signal transducer and activator of transcription 3, sequence (P40763 whole entry, the tested form may be a part): as the sequence (P40763 whole entry) above

| SMILES | IC50 [1] | DC50 [2] | other results |
| --- | --- | --- | --- |
| NC(=O)CC[C@H](NC(=O)[C@@H]1CC[C@@H]2CCN(C(=O)CCCCCC#Cc3cccc4c3CN(C3CCC(=O)NC3=O)C4=O)C[C@H](NC(=O)c3cc4cc(CP(=O)(O)O)ccc4[nH]3)C(=O)N21)C(=O)NC(c1ccccc1)c1ccccc1 (stereo partly specified) | > 2000 nM | > 10000 nM | Activity [3]: inactive; Activity [4]: inactive |
| NC(=O)CC[C@H](NC(=O)[C@@H]1CC[C@@H]2CCN(C(=O)CCCCCCCc3cccc4c3CN(C3CCC(=O)NC3=O)C4=O)C[C@H](NC(=O)c3cc4cc(C(F)(F)P(=O)(O)O)ccc4[nH]3)C(=O)N21)C(=O)NC(c1ccccc1)c1ccccc1 (stereo partly specified) | 63 nM | 160 nM |  |
| NC(=O)CC[C@H](NC(=O)[C@@H]1CC[C@@H]2CCN(C(=O)CCCn3cc(C#Cc4cccc5c4CN(C4CCC(=O)NC4=O)C5=O)cn3)C[C@H](NC(=O)c3cc4cc(C(F)(F)P(=O)(O)O)ccc4[nH]3)C(=O)N21)C(=O)NC(c1ccccc1)c1ccccc1 (stereo partly specified) | 232 nM | 250 nM |  |
| CN1CC[C@H]2CC[C@@H](C(=O)N[C@@H](CCC(N)=O)C(=O)NCc3ccccc3)N2C(=O)[C@@H](NC(=O)c2cc3cc(C(F)(F)P(=O)(O)O)ccc3[nH]2)C1 |  |  | Ki [5]: 14 nM |
| NC(=O)CC[C@H](NC(=O)[C@@H]1CC[C@@H]2CCN(C(=O)CCCCCCC#Cc3cccc4c3CN(C3CCC(=O)NC3=O)C4=O)C[C@H](NC(=O)c3cc4cc(C(F)(F)P(=O)(O)O)ccc4[nH]3)C(=O)N21)C(=O)NC(c1ccccc1)c1ccccc1 (stereo partly specified) | 25 nM | 90 nM |  |
| NC(=O)CC[C@H](NC(=O)[C@@H]1CC[C@@H]2CCN(C(=O)CCCCC#Cc3cccc4c3CN(C3CCC(=O)NC3=O)C4=O)C[C@H](NC(=O)c3cc4cc(C(F)(F)P(=O)(O)O)ccc4[nH]3)C(=O)N21)C(=O)NC(c1ccccc1)c1ccccc1 (stereo partly specified) | 78 nM | 260 nM |  |
| NC(=O)CC[C@H](NC(=O)[C@@H]1CC[C@@H]2CCN(C(=O)OCCCCC#Cc3cccc4c3CN(C3CCC(=O)NC3=O)C4=O)C[C@H](NC(=O)c3cc4cc(C(F)(F)P(=O)(O)O)ccc4[nH]3)C(=O)N21)C(=O)NC(c1ccccc1)c1ccccc1 (stereo partly specified) | 128 nM | 240 nM | DC50 [6]: 49 nM; IC50 (SU-DHL-1): 2370 nM |
| NC(=O)CC[C@H](NC(=O)[C@@H]1CC[C@@H]2CCN(C(=O)CCCC#Cc3cccc4c3CN(C3CCC(=O)NC3=O)C4=O)C[C@H](NC(=O)c3cc4cc(C(F)(F)P(=O)(O)O)ccc4[nH]3)C(=O)N21)C(=O)NC(c1ccccc1)c1ccccc1 (stereo partly specified) | 950 nM | 2630 nM | Activity [2]: Dose-dependent effect; Activity [7]: inactive; Activity [8]: inactive |
| NC(=O)CC[C@H](NC(=O)[C@@H]1CC[C@@H]2CCN(CCCCCCC#Cc3cccc4c3CN(C3CCC(=O)NC3=O)C4=O)C[C@H](NC(=O)c3cc4cc(C(F)(F)P(=O)(O)O)ccc4[nH]3)C(=O)N21)C(=O)NC(c1ccccc1)c1ccccc1 (stereo partly specified) | 147 nM | 650 nM | DC50 [6]: 919 nM; IC50 (SU-DHL-1): > 10000 nM |
| NC(=O)CC[C@H](NC(=O)[C@@H]1CC[C@@H]2CCN(C(=O)CCN3CCC(C#Cc4cccc5c4CN(C4CCC(=O)NC4=O)C5=O)CC3)C[C@H](NC(=O)c3cc4cc(C(F)(F)P(=O)(O)O)ccc4[nH]3)C(=O)N21)C(=O)NC(c1ccccc1)c1ccccc1 (stereo partly specified) | 360 nM | 2470 nM |  |
| CNC(=O)[C@H](CCC(N)=O)NC(=O)[C@@H]1CC[C@@H]2CCN(C(=O)CCCCCC#Cc3cccc4c3CN(C3CCC(=O)NC3=O)C4=O)C[C@H](NC(=O)c3cc4cc(C(F)(F)P(=O)(O)O)ccc4[nH]3)C(=O)N21 (stereo partly specified) | 226 nM | 640 nM | DC50 [6]: 890 nM; IC50 (SU-DHL-1): > 10000 nM |
| CC(=O)N1CC[C@H]2CC[C@@H](C(=O)N[C@@H](CCC(N)=O)C(=O)NC(c3ccccc3)c3ccccc3)N2C(=O)[C@@H](NC(=O)c2cc3cc(OP(=O)(O)O)ccc3[nH]2)C1 |  |  | Ki [5]: 33 nM |
| NC(=O)CC[C@H](NC(=O)[C@@H]1CC[C@@H]2CCN(C(=O)CCCCCC#Cc3ccc4c(c3)C(=O)N(C3CCC(=O)NC3=O)C4)C[C@H](NC(=O)c3cc4cc(C(F)(F)P(=O)(O)O)ccc4[nH]3)C(=O)N21)C(=O)NC(c1ccccc1)c1ccccc1 (stereo partly specified) | 711 nM | 360 nM |  |
| CN1CC[C@H]2CC[C@@H](C(=O)N[C@@H](CCC(N)=O)C(=O)NC(c3ccccc3)c3ccccc3)N2C(=O)[C@@H](NC(=O)c2cc3cc(C(F)(F)P(=O)(O)O)ccc3[nH]2)C1 |  |  | Ki [5]: 12 nM |
